ChEMBL document CHEMBL3232988, “Design, synthesis and biological evaluation of a series of pyrano chalcone derivatives containing indole moiety as novel anti-tubulin agents” (Bioorg Med Chem, 2014)
The source made the active and inactive calls. The calls are words filed in the database; no cut-off is given here.

Experiments:
A549 = assay: Antiproliferative activity against human A549 cells after 24 hrs by MTT assay; assay type: functional, cell-based; conditions: A549, 24 h
In short: (§1)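 Seeded at 1 × 10⁴ cells per well, incubated 24 h before treatment. MTT (20 µL of 5 mg/mL in PBS) added per well and incubated until purple precipitate appeared. Medium removed, precipitate dissolved in 150 µL DMSO, shaken 10 min, absorbance read at 570 nm. Growth expressed as percentage of untreated control.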

HepG2 [1] = assay: Cell cycle arrest in human HepG2 cells assessed as accumulation at G1-phase at 0.125 uM after 24 hrs by propidium iodide staining-based flow cytometric analysis (reference value: 42.5%); assay type: functional
In short: (§2)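 HepG2 cells (2 × 10⁵) cultured 24 h, then given 0.1% DMSO vehicle or compound for 24 h. Fixed in ice-chilled methanol at least 30 min at 4 °C, washed twice with PBS, then stained 0.5 h at 37 °C in PBS with 1 mg/mL RNase A and propidium iodide. DNA content measured by flow cytometry for phase distribution.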

HepG2 [2] = assay: Cell cycle arrest in human HepG2 cells assessed as accumulation at G1-phase at 0.50 uM after 24 hrs by propidium iodide staining-based flow cytometric analysis (reference value: 42.5%); assay type: functional; in short: as §2
HepG2 [3] = assay: Cell cycle arrest in human HepG2 cells assessed as accumulation at S-phase at 0.25 uM after 24 hrs by propidium iodide staining-based flow cytometric analysis (reference value: 32%); assay type: functional; in short: as §2
HepG2 [4] = assay: Antiproliferative activity against human HepG2 cells after 24 hrs by MTT assay; assay type: functional, cell-based; conditions: HepG2, 24 h; in short: as §1
HepG2 [5] = assay: Cell cycle arrest in human HepG2 cells assessed as accumulation at G2/M-phase after 24 hrs by propidium iodide staining-based flow cytometric analysis; assay type: functional; in short: as §2
HepG2 [6] = assay: Antitumor activity against human HepG2 cells xenografted in BALB/c nude mouse assessed as tumor growth inhibition at 30 mg/kg, iv administered once every 2 days for 21 days measured every 3 days up to 35 days relative to control; assay type: functional; conditions: read-out: TGI
In short: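 Female BALB/c nude mice, six weeks old (16–18 g), inoculated in the right gluteal region with 1 × 10⁷ HepG2 cells in 0.1 mL DMEM. At 100 mm³, randomized into four groups of six. Tail-vein dosing every other day for 21 days; vehicle control on the same schedule; 5-Fu 5 mg/kg iv daily as reference. Caliper measurement every 3 days, volume = π/6 × length × width × width. Compared with control by t test.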

HepG2 [7] = assay: Cell cycle arrest in human HepG2 cells assessed as accumulation at G2/M-phase at 0.125 uM after 24 hrs by propidium iodide staining-based flow cytometric analysis (reference value: 25.5%); assay type: functional; in short: as §2
[8] = Cytotoxicity against human LO2 cells after 24 hrs by MTT assay; assay type: cell-based; conditions: L02, 24 h; in short: as §1
SK-OV-3 = assay: Antiproliferative activity against human SKOV3 cells after 24 hrs by MTT assay; assay type: functional, cell-based; conditions: SK-OV-3, 24 h; in short: as §1
HepG2 [9] = assay: Cell cycle arrest in human HepG2 cells assessed as accumulation at S-phase at 0.375 uM after 24 hrs by propidium iodide staining-based flow cytometric analysis (reference value: 32%); assay type: functional; in short: as §2
HepG2 [10] = assay: Cell cycle arrest in human HepG2 cells assessed as accumulation at G1-phase at 0.375 uM after 24 hrs by propidium iodide staining-based flow cytometric analysis (reference value: 42.5%); assay type: functional; in short: as §2
HepG2 [11] = assay: Cell cycle arrest in human HepG2 cells assessed as accumulation at S-phase at 0.50 uM after 24 hrs by propidium iodide staining-based flow cytometric analysis (reference value: 32%); assay type: functional; in short: as §2
[12] = Antiproliferative activity against human […] cells after 24 hrs by MTT assay; assay type: functional, cell-based; in short: as §1
HepG2 [13] = assay: Cell cycle arrest in human HepG2 cells assessed as accumulation at G2/M-phase at 0.25 uM after 24 hrs by propidium iodide staining-based flow cytometric analysis (reference value: 25.5%); assay type: functional; in short: as §2
HCT-116 = assay: Antiproliferative activity against human HCT116 cells after 24 hrs by MTT assay; assay type: functional, cell-based; conditions: HCT-116, 24 h; in short: as §1
HepG2 [14] = assay: Induction of apoptosis in human HepG2 cells after 48 hrs by propidium iodide staining-based flow cytometric analysis; assay type: functional, cell-based
HepG2 [15] = assay: Cell cycle arrest in human HepG2 cells assessed as accumulation at G2/M-phase at 0.375 uM after 24 hrs by propidium iodide staining-based flow cytometric analysis (reference value: 25.5%); assay type: functional; in short: as §2
[16] = Antiproliferative activity against vincristine resistant human HCT8 cells after 24 hrs by MTT assay; assay type: functional, cell-based; conditions: HCT-8, 24 h; in short: as §1
HepG2 [17] = assay: Cell cycle arrest in human HepG2 cells assessed as accumulation at S-phase at 0.125 uM after 24 hrs by propidium iodide staining-based flow cytometric analysis (reference value: 32%); assay type: functional; in short: as §2
Rattus norvegicus = species on record: Rattus norvegicus; assay: Inhibition of rat tubulin polymerization at 10 uM measured for 60 mins by luminometric analysis
PC-3 = assay: Antiproliferative activity against human PC3 cells after 24 hrs by MTT assay; assay type: functional, cell-based; conditions: PC-3, 24 h; in short: as §1
K562 = assay: Antiproliferative activity against human K562 cells after 24 hrs by MTT assay; assay type: functional, cell-based; conditions: K562, 24 h; in short: as §1
[18] = Antiproliferative activity against taxol resistant human HCT8 cells after 24 hrs by MTT assay; assay type: functional, cell-based; conditions: HCT-8, 24 h; in short: as §1
MCF7 = assay: Antiproliferative activity against human MCF7 cells after 24 hrs by MTT assay; assay type: functional, cell-based; conditions: MCF7, 24 h; in short: as §1
HepG2 [19] = assay: Cell cycle arrest in human HepG2 cells assessed as accumulation at G2/M-phase at 0.50 uM after 24 hrs by propidium iodide staining-based flow cytometric analysis (reference value: 25.5%); assay type: functional; in short: as §2
HepG2 [20] = assay: Antitumor activity against human HepG2 cells xenografted in BALB/c nude mouse assessed as tumor growth inhibition at 5 mg/kg, iv administered once every 2 days for 21 days measured every 3 days up to 35 days relative to control; assay type: functional; conditions: read-out: TGI
In short: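 Female BALB/c nude mice, six weeks old (16–18 g), inoculated in the right gluteal region with 1 × 10⁷ HepG2 cells in 0.1 mL DMEM. When tumours reached 100 mm³, mice were randomised into four groups of six. Dosing was by tail-vein injection; the vehicle group followed the test schedule. Tumours were measured by caliper every 3 days, with volume = π/6 × length × width × width.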

SMILES: CCC(=O)Oc1ccc(C(=O)/C=C/c2ccc3c(ccn3C)c2)c2c1C=CC(C)(C)O2
- IC50 (A549): 680 nM
- Activity (HepG2 [1]): 30.7%
- Activity (HepG2 [2]): 1.6%
- Activity (HepG2 [3]): 35%
- IC50 (HepG2 [4]): 220 nM
- Activity (HepG2 [5]): Dose-dependent effect
- inhibition in vivo at 30 mg/kg (HepG2 [6]): 56.6%
- Activity (HepG2 [7]): 26.2%
- IC50 [8]: > 10000 nM
- IC50 (SK-OV-3): 230 nM
- Activity (HepG2 [9]): 22.5%
- Activity (HepG2 [10]): 2.5%
- Activity (HepG2 [11]): 12.4%
- IC50 [12]: 1800 nM
- Activity (HepG2 [13]): 60.7%
- IC50 (HCT-116): 1280 nM
- Activity (HepG2 [14]): Dose-dependent effect
- Activity (HepG2 [15]): 75%
- IC50 [16]: 450 nM
- Activity (HepG2 [17]): 43.1%
- inhibition (Rattus norvegicus): Active
- IC50 (PC-3): 650 nM
- IC50 (K562): 800 nM
- IC50 [18]: 1600 nM
- IC50 (MCF7): 1500 nM
- Activity (HepG2 [19]): 86%

SMILES: O=c1[nH]cc(F)c(=O)[nH]1 [FLUOROURACIL]
- inhibition in vivo at 5 mg/kg (HepG2 [20]): 25.9%
